Here are results for 23 molecules from ChEMBL document CHEMBL1128640, “Thiopyranol[2,3,4-c,d]indoles as inhibitors of 5-lipoxygenase, 5-lipoxygenase-activating protein, and leukotriene C4 synthase” (J Med Chem, 1995).

pIC50: −log10 of the molar value.

For one data set, the system named is Rattus norvegicus. Briefly: Compound was tested for the inhibition of dyspnea in hyperreactive rats dosed at 5 mg/kg po. Format: functional. Conditions: for inhibition in vivo at 5 mg/kg: Rattus norvegicus, po. An outline of the steps: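 Inbred hyperreactive rats (n = 6) pretreated with methysergide 3 μg/kg iv. Sodium salt given po in 1% or 0.5% methocel 2 h before ovalbumin antigen challenge. Read-out is percent inhibition of dyspnea duration versus litter mate-matched vehicle-treated controls.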

For data set [1], the target named is T1, Polyunsaturated fatty acid 5-lipoxygenase (Homo sapiens, UniProt P09917).
T1 sequence (P09917 whole entry): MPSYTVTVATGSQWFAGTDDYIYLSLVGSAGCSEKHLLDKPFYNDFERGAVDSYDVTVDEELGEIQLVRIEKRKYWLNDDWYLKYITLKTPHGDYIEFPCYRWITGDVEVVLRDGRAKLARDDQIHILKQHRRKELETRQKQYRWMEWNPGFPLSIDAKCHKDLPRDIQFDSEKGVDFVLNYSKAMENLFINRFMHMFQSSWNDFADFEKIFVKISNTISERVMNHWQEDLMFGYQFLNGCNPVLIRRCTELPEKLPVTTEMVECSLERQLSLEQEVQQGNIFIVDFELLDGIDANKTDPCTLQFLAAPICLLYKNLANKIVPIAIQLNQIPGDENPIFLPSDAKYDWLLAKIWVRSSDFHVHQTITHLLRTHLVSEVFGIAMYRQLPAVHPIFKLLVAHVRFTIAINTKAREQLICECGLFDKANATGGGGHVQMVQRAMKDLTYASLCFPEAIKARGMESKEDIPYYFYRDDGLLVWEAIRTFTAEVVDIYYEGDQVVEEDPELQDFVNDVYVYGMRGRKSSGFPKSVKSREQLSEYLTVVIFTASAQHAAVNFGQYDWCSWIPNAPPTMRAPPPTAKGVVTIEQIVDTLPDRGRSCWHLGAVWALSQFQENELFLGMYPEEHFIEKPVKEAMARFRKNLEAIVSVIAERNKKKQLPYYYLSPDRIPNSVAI
The data set can be described thus: Inhibition of Human 5-lipoxygenase. Summed up:
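Enzyme source is the 100000g supernatant (S100) of insect cells overexpressing human 5-LO. Activity followed spectrophotometrically as 5-HPETE production. IC50 is the mean of at least two independent determinations unless the value came from a single titration.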

A short description of data set [2]: Bioavailability in rat. The data set is classed as ADME, organism-based. Conditions: in vivo. Summed up:
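Rats dosed with sodium salts, 20 mg/kg po in 1% methocel and 5 mg/kg iv in PEG 200 (n = 2); plasma profiles collected over 0–6 h. Bioavailability calculated as AUC_po/4 × AUC_iv.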

Data set [3] has as its target T2, Arachidonate 5-lipoxygenase-activating protein (Homo sapiens, UniProt P20292).
T2 sequence (P20292 whole entry): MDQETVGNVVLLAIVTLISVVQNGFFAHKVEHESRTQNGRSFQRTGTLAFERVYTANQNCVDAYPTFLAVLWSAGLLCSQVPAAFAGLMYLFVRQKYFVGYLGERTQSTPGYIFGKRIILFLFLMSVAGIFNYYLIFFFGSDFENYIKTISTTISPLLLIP
Briefly: Inhibition of 5-lipoxygenase activating protein using human leukocyte membrane preparations. Summed up:
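Binding assay on human leukocyte membrane preparations, measuring displacement of [¹²⁵I]-L-691,831 by drug. IC50 is the mean of at least two independent determinations unless the value came from a single titration.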

In general, inhibition in vivo refers to the relative decrease from the control value, in per cent. A higher inhibition in vivo goes with strong suppression. A word on the pIC50: it is the IC50 on a negative log10 scale, so that one unit is a factor of ten. Broadly, the bioavailability is the share of a dose that reaches the circulation, judged against a reference dose that is usually intravenous. A high value points to much systemic uptake. The molecule `CC1Cc2c(OCc3ccc(-c4ccccc4)cn3)ccc3c2c(c(CCOc2ccccc2CC(=O)O)n3Cc2ccc(Cl)cc2)S1` (stereo not given) gave an inhibition in vivo at 5 mg/kg with Rattus norvegicus of 47%. Further, the pIC50 in data set [1] is 7.22. Further, the bioavailability in data set [2] stood at 15%.

As for `CC(C)c1ccc2c(c1)c(SC(C)(C)C)c(CC(C)(C)C(=O)O)n2Cc1ccc(Cl)cc1`, the pIC50 in data set [1] is less than 8.00.

For `CC1Cc2c(OCc3ccc(-c4ccccc4)cn3)ccc3c2c(c(CCOc2ccccc2C(=O)O)n3Cc2ccc(Cl)cc2)S1` (stereo not given), the inhibition in vivo at 5 mg/kg in the data set on Rattus norvegicus was 42%. The same molecule showed a pIC50 in data set [1] of 7.22. This molecule came in with a bioavailability in data set [2] of 37%.

On to `CC1Cc2c(OCc3ccc(-c4ccccc4)cn3)ccc3c2c(c(CCOc2cccc(C(=O)O)c2)n3Cc2ccc(Cl)cc2)S1` (stereo not given), for which the pIC50 in data set [1] is 6.77.

In the case of `CC1Cc2c(OCc3ccc(-c4ccccc4)cn3)ccc3c2c(c(COc2ccccc2CC(=O)O)n3Cc2ccc(Cl)cc2)S1` (stereo not given), testing at 5 mg/kg in the data set on Rattus norvegicus gave an inhibition in vivo of 27%. The molecule further showed a pIC50 in data set [1] of 7.59. The molecule also returned a bioavailability in data set [2] of 35%.

In the case of `CC1Cc2c(OCc3cc4ccccc4cn3)ccc3c2c(c(CSc2ccccc2C(=O)O)n3Cc2ccc(Cl)cc2)S1` (stereo not given), the pIC50 in data set [1] is 6.76; in data set [3], 5.54.

In the case of `CC1Cc2c(OCc3ccccn3)ccc3c2c(c(CSc2ccccc2C(=O)O)n3Cc2ccc(Cl)cc2)S1` (stereo not given), the pIC50 in data set [1] was 7.26; in data set [3] it was 6.12.

In data set [1], `CC1Cc2c(OCc3ccc(-c4ccccc4)cn3)ccc3c2c(c(CCOc2ccc(Cl)cc2C(=O)O)n3Cc2ccc(Cl)cc2)S1` (stereo not given) gave a pIC50 of 6.89.

Take `CC1Cc2c(OCc3ccc(-c4ccccc4)cn3)ccc3c2c(c(CCOc2ccccc2CC(=O)O)n3Cc2ccc(F)cc2)S1` (stereo not given): the inhibition in vivo at 5 mg/kg with Rattus norvegicus amounted to 36%. The pIC50 in data set [1] is 7.22. The bioavailability in data set [2] turned out to be 4%.

`CC1Cc2c(OCc3ccc(-c4ccccc4)cn3)ccc3c2c(c(COc2ccccc2CC(=O)O)n3Cc2cccc(Cl)c2)S1` (stereo in doubt; (+)14b) showed a pIC50 in data set [1] of 7.02.

Regarding `CC1Cc2c(OCc3ccc(-c4ccccc4)cn3)ccc3c2c(c(CCc2ccccc2C(=O)O)n3Cc2ccc(Cl)cc2)S1` (stereo not given), the pIC50 in data set [1] was 6.44.

Turning to `COc1ccc(COc2ccc3c4c2CC(C)Sc4c(CSc2ccccc2C(=O)O)n3Cc2ccc(Cl)cc2)nc1` (stereo not given), the pIC50 is 7.28 in data set [1] and 6.43 in data set [3].

By Inhibition is commonly meant the drop in the measured response relative to a control, in per cent. Low values mean little suppression, high ones strong suppression. `CC1Cc2c(OCc3ccc(-c4ccccc4)cn3)ccc3c2c(c(COc2ccccc2CC(=O)O)n3Cc2cccc(Cl)c2)S1` (stereo in doubt; (-)14b) gave an Inhibition with Rattus norvegicus (5 mg/kg) of 58%. In data set [1], this molecule had a pIC50 of 8.00. The molecule also showed a F in data set [2] of 32%.

In the case of `CC1Cc2c(OCc3ccc(-c4ccccc4)cn3)ccc3c2c(c(CSc2ccccc2C(=O)O)n3Cc2ccc(Cl)cc2)S1` (stereo not given), the pIC50 in data set [1] was 7.52. In data set [2], the bioavailability was less than 5%.

Consider `CC1Cc2c(OCc3ccc(-c4ccccc4)cn3)ccc3c2c(c(CCOc2ccccc2CC(=O)O)n3Cc2cccc(F)c2)S1` (stereo not given), for which testing at 5 mg/kg in the data set with Rattus norvegicus gave an inhibition in vivo of 59%. Besides, the pIC50 in data set [1] was 7.64. In addition, the bioavailability in data set [2] came to 44%.

In the case of `CC1Cc2c(OCc3ccc(-c4ccccc4)cn3)ccc3c2c(c(CCOc2ccccc2CC(=O)O)n3Cc2cccc(Cl)c2)S1` (stereo not given), the pIC50 in data set [1] is 7.40.

Take `CC1Cc2c(OCc3ccc4ccccc4n3)ccc3c2c(c(COc2ccccc2CC(=O)O)n3Cc2ccc(Cl)cc2)S1` (stereo not given): the pIC50 is 7.00 in data set [1] and 7.49 in data set [3].

Consider `CC1Cc2c(OCc3ccc4ccccc4n3)ccc3c2c(c(CSc2ccccc2C(=O)O)n3Cc2ccc(Cl)cc2)S1` (stereo not given), for which the pIC50 in data set [1] was 7.15; in data set [3] it was 7.14.

In turn, `CC1Cc2c(OCc3ccc(-c4ccccc4)cn3)ccc3c2c(c(CCSc2ccccc2C(=O)O)n3Cc2ccc(Cl)cc2)S1` (stereo not given) gave a pIC50 in data set [1] of 7.52. In data set [2], this molecule had a bioavailability of 10%.

In the case of `CC(C)(C)Sc1c(CC(C)(C)C(=O)O)n(Cc2ccc(Cl)cc2)c2ccc(OCc3ccc4ccccc4n3)cc12` [QUIFLAPON], the figures for the pIC50 in data set [1] and in data set [3] were less than 5.00 and 8.80, respectively.

In turn, `CC1Cc2c(OCc3ccc(-c4ccccc4)cn3)ccc3c2c(c(COCc2ccccc2C(=O)O)n3Cc2ccc(Cl)cc2)S1` (stereo not given) had a pIC50 in data set [1] of 7.21.

Molecule `CCC(OCCc1c2c3c(c(OCc4ccc(-c5ccccc5)cn4)ccc3n1Cc1ccc(Cl)cc1)CC(C)S2)C(=O)O` (stereo not given) had an inhibition in vivo at 5 mg/kg in the data set on Rattus norvegicus of 50%.

In the data set with Rattus norvegicus, `CC1Cc2c(OCc3ccc(-c4ccccc4)cn3)ccc3c2c(c(COc2ccccc2CC(=O)O)n3Cc2cccc(Cl)c2)S1` (stereo in doubt; 14b) registered an inhibition in vivo at 5 mg/kg of 74%. Moreover, in data set [1], the pIC50 is 7.74. For the same molecule, the F in data set [2] came to 11%.
